Data from ChEMBL document CHEMBL4765386, “Discovery of tertiary amide derivatives incorporating benzothiazole moiety as anti-gastric cancer agents in vitro via inhibiting tubulin polymerization and activating the Hippo signaling pathway” (Eur J Med Chem, 2020).

Key:
MGC-803 = assay: Antiproliferative activity against human MGC-803 cells assessed as reduction in cell viability incubated for 48 hrs by MTT assay; assay type: functional, cell-based; conditions: MGC-803, 48 h
Summary of the method: (§1)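 MTT assay. Compound added 24 h after seeding and left for 48 h. MTT was then added for 4 h at 37 °C, formazan dissolved in DMSO and absorbance read at 490 nm. IC50 calculated from three independent experiments.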

HCT-116 = assay: Antiproliferative activity against human HCT-116 cells assessed as reduction in cell viability incubated for 48 hrs by MTT assay; assay type: functional, cell-based; conditions: HCT-116, 48 h
Summary of the method: as §1, with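 “assay. 5,000 cells per well in RPMI-1640 with 10% FBS and penicillin/streptomycin at 37 °C, 5% CO2.” for “assay.”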

PC-3 = assay: Antiproliferative activity against human PC-3 cells assessed as reduction in cell viability incubated for 48 hrs by MTT assay; assay type: functional, cell-based; conditions: PC-3, 48 h
Summary of the method: as §1, with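 “assay. 5,000 cells per well in RPMI-1640 with 10% FBS and penicillin/streptomycin at 37 °C, 5% CO2.” for “assay.”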

[1] = test system: MGC-803/PTX (Homo sapiens); assay: Cytotoxicity against human MGC-803/PTX cells assessed as reduction in cell viability at 15 nM incubated for 48 hrs by MTT assay relative to control
[2] = Inhibition of tubulin (unknown origin); parameters: species or system Homo sapiens

IC50 (MGC-803) | IC50 (HCT-116) | IC50 (PC-3) | IC50 [2] | Compound | inhibition at 0.015 µM [1]
45.7 µM | 65.3 µM | > 80 µM | – | COc1cc(CN(C(=O)CSc2nc3ccccc3s2)c2cc(OC)c(OC)c(OC)c2)cc(OC)c1OC | –
0.071 µM | 0.352 µM | 4.11 µM | – | COc1ccc2nc(SCC(=O)N(Cc3ccc(OC)c(O)c3)c3cc(OC)c(OC)c(OC)c3)sc2c1 | –
6.36 µM | 17.1 µM | 34.3 µM | – | COc1ccc(CN(C(=O)CSc2nc3ccccc3s2)c2cc(OC)c(OC)c(OC)c2)cc1C | –
54.2 µM | > 80 µM | > 80 µM | – | COc1cc(N(Cc2ccc(C)cc2)C(=O)CSc2nc3ccccc3s2)cc(OC)c1OC | –
– | – | – | – | CC(=O)O[C@H]1C(=O)[C@@]2(C)[C@H]([C@H](OC(=O)c3ccccc3)[C@]3(O)C[C@H](OC(=O)[C@H](O)[C@@H](NC(=O)c4ccccc4)c4ccccc4)C(C)=C1C3(C)C)[C@]1(OC(C)=O)CO[C@@H]1C[C@@H]2O [PACLITAXEL] | < 15%
0.085 µM | 0.429 µM | 11.2 µM | – | COc1ccc(CN(C(=O)CSc2nc3cc(Cl)ccc3s2)c2cc(OC)c(OC)c(OC)c2)cc1O | –
0.372 µM | 3.38 µM | 8.21 µM | – | COc1ccc(CN(C(=O)CSc2nc3cc(Br)ccc3s2)c2cc(OC)c(OC)c(OC)c2)cc1O | –
– | – | – | 2.26 µM | COc1cc(N2C(=O)[C@H](c3cccs3)[C@H]2c2cccc(N=[N+]=[N-])c2)cc(OC)c1OC | –
0.187 µM | 2.86 µM | 14.4 µM | – | COc1ccc(CN(C(=O)CSc2nc3ccccc3s2)c2cc(OC)c(OC)c(OC)c2)cc1N=[N+]=[N-] | –
0.852 µM | 4.55 µM | 16 µM | – | COc1ccc(CN(C(=O)CSc2nc3ccccc3s2)c2cc(OC)c(OC)c(OC)c2)cc1Br | –
0.084 µM | 0.491 µM | 7.51 µM | – | COc1ccc(CN(C(=O)CSc2nc3ccccc3s2)c2cc(OC)c(OC)c(OC)c2)cc1N | –
0.493 µM | 0.852 µM | 12.3 µM | – | COc1ccc(CN(C(=O)CSc2nc3c(C)cccc3s2)c2cc(OC)c(OC)c(OC)c2)cc1O | –
0.416 µM | 1.83 µM | 20.1 µM | – | COc1ccc(CN(C(=O)CSc2nc3ccccc3s2)c2cc(OC)c(OC)c(OC)c2)cc1F | –
> 80 µM | 60.3 µM | > 80 µM | – | COc1cc(N(Cc2ccc(Cl)cc2)C(=O)CSc2nc3ccccc3s2)cc(OC)c1OC | –
0.682 µM | 1.28 µM | 26.5 µM | – | COc1ccc(CN(C(=O)CSc2nc3ccccc3s2)c2cc(OC)c(OC)c(OC)c2)cc1[N+](=O)[O-] | –
48.1 µM | 63.8 µM | > 80 µM | – | COc1cc(N(Cc2ccc(Br)cc2)C(=O)CSc2nc3ccccc3s2)cc(OC)c1OC | –
34.1 µM | 33.9 µM | > 80 µM | – | COc1ccc(CN(C(=O)CSc2nc3ccccc3s2)c2cc(OC)c(OC)c(OC)c2)cc1OC | –
25.2 µM | > 80 µM | > 80 µM | – | COc1ccc(CN(C(=O)CSc2nc3ccccc3s2)c2cc(OC)c(OC)c(OC)c2)cc1C(F)(F)F | –
> 80 µM | 59.8 µM | 50.8 µM | – | COc1cc(N(Cc2ccc(F)cc2)C(=O)CSc2nc3ccccc3s2)cc(OC)c1OC | –
44.3 µM | 54.5 µM | 54.1 µM | – | COc1cc(N(Cc2ccccc2)C(=O)CSc2nc3ccccc3s2)cc(OC)c1OC | –
0.163 µM | 0.426 µM | 8.46 µM | – | COc1ccc(CN(C(=O)CSc2nc3ccccc3s2)c2cc(OC)c(OC)c(OC)c2)cc1 | –

Compound | IC50 (MGC-803) | IC50 (HCT-116) | IC50 (PC-3) | IC50 [2] | inhibition at 0.015 µM [1]
COc1ccc(/C=C\c2cc(OC)c(OC)c(OC)c2)cc1OP(=O)(O)O [FOSBRETABULIN] | 0.02 µM | 0.042 µM | 0.033 µM | – | –
COc1cc2c(c(OC)c1OC)-c1ccc(OC)c(=O)cc1[C@@H](NC(C)=O)CC2 [COLCHICINE] | 0.107 µM | 0.129 µM | 0.338 µM | – | –
